Assay results as given in ChEMBL document CHEMBL4825702, “5-Aminonaphthalene derivatives as selective nonnucleoside nuclear receptor binding SET domain-protein 2 (NSD2) inhibitors for the treatment of multiple myeloma” (Eur J Med Chem, 2021).
Active and inactive are the calls of the source. The calls are words filed in the database; no cut-off is given here.

Legend:
[1] = Inhibition of PAK1 transcriptional activity in human KMS-11 cells assessed as reduction in H3K36 methylation at 10 uM measured after 72 hrs by chip q-PCR analysis
[2] = tested on: RS4-11; experiment: Antiproliferative activity against human RS4-11 cells assessed as reduction in cell viability incubated for 6 days by CCK8 assay; format: functional, cell-based; conditions: dose 1-100 µM, time 6.0 day
Method in brief: (§1)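 Cells seeded in triplicate at 6000–20000 per well and left 24 h, then exposed to increasing concentrations for a further 6 days. Viability read with CCK-8 and growth IC50 derived from the dose–response.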

[3] = target: Histone-lysine N-methyltransferase 2B (Homo sapiens, UniProt Q9UMN6); experiment: Inhibition of MLL4 (unknown origin) using SAM as substrate preincubated for 10 mins followed by substrate addition measured after 4 hrs by HTRF method
Method in brief: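 HTRF assay: inhibitor plus enzyme preincubated 10 min at room temperature, then peptide/SAM mix added and incubated at room temperature. Antibody and SA-XL665 detection mix added for 1 h in subdued light. Emission read at 665 and 620 nm; IC50 from two separate experiments.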

[4] = tested on: KMS-11; experiment: Antiproliferative activity against human KMS-11 cells assessed as reduction in cell viability incubated for 6 days by CCK8 assay; format: functional, cell-based; conditions: dose 1-100 µM, time 6.0 day
Method in brief: as §1

[5] = tested on: KARPAS-422; experiment: Antiproliferative activity against human KARPAS-422 cells assessed as reduction in cell viability incubated for 6 days by CCK8 assay
[6] = tested on: MV4-11; experiment: Induction of cell cycle arrest in human MV4-11 cells assessed as G0/G1 phase incubated for 72 hrs by ribonucleaseA/propidium iodide staining based flow cytometry analysis; format: functional
Method in brief: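 Cell cycle by PI: cells exposed for 72 h at 5 and 10 µM vs vehicle, washed twice, fixed overnight in pre-cooled 70% ethanol, then stained 45 min at room temperature with ribonuclease A and PI. Acquired on FACSCanto and phase fractions modelled.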

[7] = tested on: KMS-11; experiment: Antiproliferative activity against human KMS-11 cells assessed as reduction in cell viability at 1 to 100 uM by CCK8 assay; format: functional, cell-based; conditions: dose 1-100 µM, time 6.0 day, TDE = time-dependent effect

Histone-lysine N-methyltransferase 2B, sequence (Q9UMN6 whole entry): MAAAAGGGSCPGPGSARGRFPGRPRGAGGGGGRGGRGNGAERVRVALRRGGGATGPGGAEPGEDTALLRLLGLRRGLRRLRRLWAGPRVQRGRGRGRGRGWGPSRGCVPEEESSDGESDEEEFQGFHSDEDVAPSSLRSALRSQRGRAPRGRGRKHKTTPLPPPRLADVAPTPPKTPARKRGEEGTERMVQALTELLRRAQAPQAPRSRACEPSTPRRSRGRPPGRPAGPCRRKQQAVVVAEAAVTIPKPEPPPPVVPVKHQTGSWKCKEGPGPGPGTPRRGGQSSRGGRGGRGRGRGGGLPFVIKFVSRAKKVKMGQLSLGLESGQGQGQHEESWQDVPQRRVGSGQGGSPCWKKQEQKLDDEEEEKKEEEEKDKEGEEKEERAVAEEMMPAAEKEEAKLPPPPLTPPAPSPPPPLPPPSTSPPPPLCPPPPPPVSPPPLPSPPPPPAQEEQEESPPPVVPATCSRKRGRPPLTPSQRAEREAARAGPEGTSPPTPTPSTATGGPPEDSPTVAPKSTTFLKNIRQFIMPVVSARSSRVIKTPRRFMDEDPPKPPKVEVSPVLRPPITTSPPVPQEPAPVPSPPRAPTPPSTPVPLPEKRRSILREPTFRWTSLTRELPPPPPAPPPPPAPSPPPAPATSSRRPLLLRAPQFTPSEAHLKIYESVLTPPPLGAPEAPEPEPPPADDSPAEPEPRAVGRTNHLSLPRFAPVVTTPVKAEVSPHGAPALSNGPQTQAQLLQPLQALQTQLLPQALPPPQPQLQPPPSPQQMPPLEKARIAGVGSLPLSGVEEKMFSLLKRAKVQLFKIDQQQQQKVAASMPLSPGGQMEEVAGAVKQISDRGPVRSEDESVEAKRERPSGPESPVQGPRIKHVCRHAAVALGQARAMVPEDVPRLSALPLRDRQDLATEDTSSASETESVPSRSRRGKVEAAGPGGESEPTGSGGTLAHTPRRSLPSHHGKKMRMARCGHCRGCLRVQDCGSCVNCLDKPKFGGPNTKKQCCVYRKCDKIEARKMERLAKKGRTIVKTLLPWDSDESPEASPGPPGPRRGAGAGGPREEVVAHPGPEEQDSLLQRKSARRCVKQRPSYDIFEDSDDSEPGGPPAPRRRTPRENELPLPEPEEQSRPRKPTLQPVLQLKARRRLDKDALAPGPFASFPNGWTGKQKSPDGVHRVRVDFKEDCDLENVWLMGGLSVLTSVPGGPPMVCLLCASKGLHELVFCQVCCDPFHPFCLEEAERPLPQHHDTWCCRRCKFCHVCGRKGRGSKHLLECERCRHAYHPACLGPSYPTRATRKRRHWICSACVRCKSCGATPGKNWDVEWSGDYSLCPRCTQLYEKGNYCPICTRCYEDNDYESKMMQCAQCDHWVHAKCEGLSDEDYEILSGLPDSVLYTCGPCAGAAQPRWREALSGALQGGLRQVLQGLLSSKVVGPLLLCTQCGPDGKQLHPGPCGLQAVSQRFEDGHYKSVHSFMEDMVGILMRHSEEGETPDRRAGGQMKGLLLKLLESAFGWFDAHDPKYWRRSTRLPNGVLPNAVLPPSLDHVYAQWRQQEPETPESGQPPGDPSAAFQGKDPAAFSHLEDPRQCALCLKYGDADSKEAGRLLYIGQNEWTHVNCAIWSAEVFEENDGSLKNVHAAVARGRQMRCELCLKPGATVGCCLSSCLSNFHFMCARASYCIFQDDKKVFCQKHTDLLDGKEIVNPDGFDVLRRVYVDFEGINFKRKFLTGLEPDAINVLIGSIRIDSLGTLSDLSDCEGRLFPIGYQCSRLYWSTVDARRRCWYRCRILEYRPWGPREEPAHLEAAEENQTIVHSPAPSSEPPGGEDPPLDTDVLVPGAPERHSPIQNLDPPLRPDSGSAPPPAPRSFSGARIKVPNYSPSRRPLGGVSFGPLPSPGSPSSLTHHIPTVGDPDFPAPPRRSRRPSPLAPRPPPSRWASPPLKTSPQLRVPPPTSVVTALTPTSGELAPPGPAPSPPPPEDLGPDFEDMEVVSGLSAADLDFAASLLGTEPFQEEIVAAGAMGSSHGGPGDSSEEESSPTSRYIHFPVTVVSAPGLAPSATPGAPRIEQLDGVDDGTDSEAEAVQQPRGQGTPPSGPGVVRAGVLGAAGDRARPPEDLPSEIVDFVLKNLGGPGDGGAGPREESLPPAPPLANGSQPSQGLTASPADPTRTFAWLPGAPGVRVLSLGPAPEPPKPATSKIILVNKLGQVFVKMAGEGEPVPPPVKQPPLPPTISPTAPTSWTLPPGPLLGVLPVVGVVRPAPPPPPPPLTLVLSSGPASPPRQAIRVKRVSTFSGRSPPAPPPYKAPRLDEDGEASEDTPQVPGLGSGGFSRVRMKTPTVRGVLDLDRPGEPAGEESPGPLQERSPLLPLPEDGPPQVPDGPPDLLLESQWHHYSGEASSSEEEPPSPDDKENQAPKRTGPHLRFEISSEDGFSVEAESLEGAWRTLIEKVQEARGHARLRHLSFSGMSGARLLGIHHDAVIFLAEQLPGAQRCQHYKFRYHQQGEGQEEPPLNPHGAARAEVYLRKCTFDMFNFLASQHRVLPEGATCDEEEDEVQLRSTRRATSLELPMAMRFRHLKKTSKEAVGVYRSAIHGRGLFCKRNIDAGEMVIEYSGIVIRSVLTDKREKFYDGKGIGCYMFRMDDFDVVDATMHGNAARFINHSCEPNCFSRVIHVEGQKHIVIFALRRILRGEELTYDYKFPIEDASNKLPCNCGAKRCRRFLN

inhibition [1]: Active | IC50 [3]: > 20 µM
Structure (SMILES): Cl.Nc1cccc2c(S(=O)(=O)NCc3ccccc3)cccc12
Activity [2]: Dose-Dependent Effect | Activity [4]: Dose-Dependent Effect | Activity [5]: Active | Activity [6]: inactive | Activity [7]: Tde
